From ChEMBL document CHEMBL3046780, “Syntheses and herbicidal activity of new triazolopyrimidine-2-sulfonamides as acetohydroxyacid synthase inhibitor” (Bioorg Med Chem, 2010)

What was measured:
[1] = system: Amaranthus retroflexus; assay: Post-emergence herbicidal activity against Amaranthus retroflexus assessed as growth inhibition at 150 g ai/ha measured 15 days post compound treatment under green house conditions; assay type: functional; conditions: 360 h, read-out: GI
How it was run: (§1)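 Compounds formulated as 100 g/L emulsifiable concentrate (DMF solvent, Tween-80 emulsifier), diluted with water, sprayed post-emergence on pot-grown weeds in clay soil (pH 6.5, 1.6% organic matter). Seeds sown 1-3 cm deep, grown at 15-30 °C. Dicots were treated at the 2-leaf stage and monocots at the 1-leaf stage. Untreated and DMF-treated controls were included. Injury was rated visually 15 days after treatment.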

[2] = system: Eclipta prostrata; assay: Post-emergence herbicidal activity against Eclipta prostrata assessed as growth inhibition at 150 g ai/ha measured 15 days post compound treatment under green house conditions; assay type: functional; conditions: 360 h, read-out: GI; how it was run: as §1
[3] = system: Echinochloa crus-galli; assay: Post-emergence herbicidal activity against Echinochloa crus-galli (barnyard grass) assessed as growth inhibition at 150 g ai/ha measured 15 days post compound treatment under green house conditions; assay type: functional; conditions: 360 h, read-out: GI; how it was run: as §1
[4] = system: Brassica juncea; assay: Post-emergence herbicidal activity against Brassica juncea assessed as growth inhibition at 150 g ai/ha measured 15 days post compound treatment under green house conditions; assay type: functional; conditions: 360 h, read-out: GI; how it was run: as §1
[5] = system: Digitaria sanguinalis; assay: Post-emergence herbicidal activity against Digitaria sanguinalis (hairy crabgrass) assessed as growth inhibition at 150 g ai/ha measured 15 days post compound treatment under green house conditions; assay type: functional; conditions: 360 h, read-out: GI; how it was run: as §1
[6] = target: T1, Acetolactate synthase, chloroplastic (Arabidopsis thaliana, UniProt P17597)
T1 sequence (P17597 whole entry): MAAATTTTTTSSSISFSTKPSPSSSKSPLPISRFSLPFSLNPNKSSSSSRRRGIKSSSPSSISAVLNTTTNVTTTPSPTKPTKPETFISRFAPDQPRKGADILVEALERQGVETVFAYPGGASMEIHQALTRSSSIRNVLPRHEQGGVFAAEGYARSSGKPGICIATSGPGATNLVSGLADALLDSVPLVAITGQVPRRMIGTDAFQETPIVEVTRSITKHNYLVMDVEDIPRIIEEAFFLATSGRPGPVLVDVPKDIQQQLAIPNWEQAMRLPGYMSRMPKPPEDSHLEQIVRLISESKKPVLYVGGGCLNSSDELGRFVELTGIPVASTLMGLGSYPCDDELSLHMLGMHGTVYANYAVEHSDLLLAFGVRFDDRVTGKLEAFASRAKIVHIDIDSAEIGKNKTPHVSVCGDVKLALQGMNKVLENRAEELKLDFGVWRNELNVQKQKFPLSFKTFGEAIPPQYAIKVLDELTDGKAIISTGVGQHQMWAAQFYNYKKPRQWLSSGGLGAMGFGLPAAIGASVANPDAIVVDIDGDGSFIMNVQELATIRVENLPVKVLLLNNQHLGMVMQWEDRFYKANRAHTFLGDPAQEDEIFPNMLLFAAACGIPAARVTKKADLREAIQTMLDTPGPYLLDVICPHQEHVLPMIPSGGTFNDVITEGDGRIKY

[7] = system: Poa annua; assay: Post-emergence herbicidal activity against Poa annua assessed as growth inhibition at 150 g ai/ha measured 15 days post compound treatment under green house conditions; assay type: functional; conditions: 360 h, read-out: GI; how it was run: as §1

Compound	inhibition of growth at 150 g/ha [1]	inhibition of growth at 150 g/ha [2]	inhibition of growth at 150 g/ha [3]	inhibition of growth at 150 g/ha [4]	inhibition of growth at 150 g/ha [5]	Ki [6]	inhibition of growth at 150 g/ha [7]
COc1ccn2nc(S(=O)(=O)Nc3c(F)cccc3F)nc2n1	≥ 90%	≥ 90%	< 50%	≥ 90%	< 50%	18.5 µM	
COc1ccn2nc(S(=O)(=O)Nc3cc(F)c(F)c(F)c3)nc2n1	< 50%	< 50%	< 50%	< 50%	< 50%	> 1000 µM	< 50%
Cc1nc(C)n2nc(S(=O)(=O)Nc3ccccc3F)nc2c1Cl	50%	50%	< 50%	50%	< 50%	25.8 µM	< 50%
COc1ccn2nc(S(=O)(=O)Nc3ccc(OC(F)(F)F)cc3)nc2n1	< 50%	< 50%	< 50%	< 50%	< 50%	> 1000 µM	< 50%
COc1ccn2nc(S(=O)(=O)Nc3cc(F)ccc3F)nc2n1	50%	50%	< 50%	50%	< 50%	53.3 µM	< 50%
COc1ccn2nc(S(=O)(=O)Nc3ccccc3F)nc2n1	50%	≥ 80%	< 50%	50%	< 50%	25.9 µM	< 50%
Cc1cc2nc(S(=O)(=O)Nc3ccc(C(F)(F)F)cc3Cl)nn2c(C)n1	< 50%	< 50%	< 50%	< 50%	< 50%	178 µM	< 50%
Cc1cc2nc(S(=O)(=O)Nc3ccc(F)c(F)c3F)nn2c(C)n1	< 50%	50%	< 50%	< 50%	< 50%	> 1000 µM	< 50%
Cc1cc2nc(S(=O)(=O)Nc3cc(F)ccc3F)nn2c(C)n1	< 50%	< 50%	< 50%	< 50%	< 50%	28.1 µM	< 50%
Cc1nc(C(F)(F)F)cc2nc(S(=O)(=O)Nc3cc(F)ccc3F)nn12	< 50%	< 50%	< 50%	< 50%	< 50%		< 50%
COc1ccn2nc(S(=O)(=O)Nc3ccc(Br)cc3)nc2n1	< 50%	< 50%	< 50%	< 50%	< 50%	> 1000 µM	< 50%
Cc1cc2nc(S(=O)(=O)Nc3cc(Cl)ccc3C)nn2c(C)n1	< 50%	50%	< 50%	< 50%	< 50%	7.75 µM	< 50%
Cc1nc(C(F)(F)F)cc2nc(S(=O)(=O)Nc3ccc(F)c(F)c3F)nn12	< 50%	50%	< 50%	< 50%	< 50%	> 1000 µM	< 50%
Cc1nc(C)n2nc(S(=O)(=O)Nc3ccc(F)c(F)c3F)nc2c1Cl	< 50%	< 50%	< 50%	< 50%	< 50%	> 1000 µM	< 50%
Cc1cc2nc(S(=O)(=O)Nc3ccccc3F)nn2c(C)n1	50%	50%	< 50%	50%	< 50%	27.7 µM	< 50%
Cc1nc(C)n2nc(S(=O)(=O)Nc3ccc(C(F)(F)F)cc3)nc2c1Cl	50%	50%	< 50%	< 50%	< 50%	> 1000 µM	< 50%
COc1ccn2nc(S(=O)(=O)Nc3ccccc3Br)nc2n1	50%	≥ 80%	< 50%	≥ 80%	< 50%	22.6 µM	< 50%
Cc1nc(C(F)(F)F)cc2nc(S(=O)(=O)Nc3ccccc3F)nn12	50%	50%	< 50%	50%	< 50%	569 µM	< 50%
